Data: ChEMBL document CHEMBL4411261, “Down-Regulation of the Androgen Receptor by G-Quadruplex Ligands Sensitizes Castration-Resistant Prostate Cancer Cells to Enzalutamide” (J Med Chem, 2018)
Activity calls are given as the source filed them. The calls are words filed in the database; no cut-off is given here.

Experiments:
Quadruplex DNA [1] = experiment: Stabilization of AR G-quadruplex oligonucleotide in human PC3 cells assessed as down-regulation of MAX mRNA expression at IC50 after 48 hrs by RT-PCR analysis; format: cell-based
Summary of the method: (§1)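 PC-3 cells (RPMI-1640, 10% fetal calf serum) exposed at an equitoxic concentration. Expression of 92 cancer-mechanism genes measured on TaqMan Arrays. Change versus untreated cells computed by 2−ΔΔCt, with RNaseP as normalizer.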

Quadruplex DNA [2] = experiment: Stabilization of AR G-quadruplex oligonucleotide in human 22Rv1 cells assessed as reduction in AR-VS protein level at IC50 after 48 hrs by Western immunoblot assay; format: cell-based
PC-3 [3] = experiment: Effect on c-MYC mRNA expression in human PC3 cells at IC50 after 48 hrs by RT-PCR analysis; format: functional, cell-based
Summary of the method: (§2)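 Transcripts quantified by TaqMan real-time PCR with RNaseP as normalizer; relative quantity versus untreated cells by the 2−ΔΔCt method. Panel genes measured with a 92-gene cancer-mechanism TaqMan array.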

Quadruplex DNA [4] = experiment: Stabilization of AR G-quadruplex oligonucleotide in human DU145 cells assessed as down-regulation of MAX mRNA expression at IC50 after 48 hrs by RT-PCR analysis; format: cell-based; summary of the method: as §2
Quadruplex DNA [5] = experiment: Stabilization of AR G-quadruplex oligonucleotide in human LNCAP cells assessed as reduction in PSA protein level by immunoblotting assay; format: cell-based
Summary of the method: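 Lysate proteins immunoblotted. Vinculin or β-actin used as loading control, peroxidase-linked secondary antibodies, ECL chemiluminescent detection, autoradiography, densitometric scan. Untreated cells received DMSO.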

[6] = Drug uptake in human PC3 cells at 160 nM after 24 hrs by DAPI staining-based fluorescence microscopic analysis; format: ADME, cell-based; conditions: pc-3, 24 h, 0.16 µM
Quadruplex DNA [7] = experiment: Stabilization of AR G-quadruplex oligonucleotide in human 22Rv1 cells assessed as down-regulation of ITGB3 mRNA expression at IC50 after 48 hrs by RT-PCR analysis; format: cell-based; summary of the method: as §2
PNT1A = experiment: Cytotoxicity against human PNT1A cells assessed as reduction in cell viability after 48 hrs by MTS assay; format: cell-based
Summary of the method: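 Cells kept in RPMI-1640 with 10% fetal calf serum, 37 °C, 5% CO2. Seeded, after 24 h treated with 0.0001, 0.001, 0.01, 0.1, 1 and 10 μM compound (DMSO stocks freshly diluted in medium) for 48 h. MTS added 4 h, absorbance 490 nm; IC50 from curves of % viability inhibition versus DMSO-treated cells against log concentration.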

Quadruplex DNA [8] = experiment: Stabilization of AR G-quadruplex oligonucleotide in human 22Rv1 cells assessed as regulation of PTEN mRNA expression at IC50 after 48 hrs by RT-PCR analysis; format: cell-based; summary of the method: as §2
Quadruplex DNA [9] = experiment: Stabilization of AR G-quadruplex oligonucleotide in human 22Rv1 cells assessed as up-regulation of WNT1 mRNA expression at IC50 after 48 hrs by RT-PCR analysis; format: cell-based; summary of the method: as §2
Quadruplex DNA [10] = experiment: Stabilization of AR G-quadruplex oligonucleotide in human 22Rv1 cells assessed as up-regulation of BAX mRNA expression at IC50 after 48 hrs by RT-PCR analysis; format: cell-based; summary of the method: as §2
PC-3 [11] = experiment: Synergistic cytotoxicity against human PC3 cells assessed as ED75 for Enzalutamide at 0.001 to 0.1 uM after 72 hrs by MTS assay
[12] = Stabilization of AGTGAGAGTGAGAGAGAGAGTGAGAGTGAGAGTGA ssDNA (unknown origin) assessed as change in melting temperature at 16 uM after 16 hrs in presence of 100 mM K+ by CD spectra analysis
Summary of the method: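 CD: oligos at 4 μM final in 10 mM lithium cacodylate pH 7.4, 100 mM KCl, annealed 95 °C 5 min then 4 h room temperature; duplex from equimolar strands. Ligand 16 μM final, 16 h room temperature. Spectra 230−320 nm, 5 mm cell, two scans averaged at 20 °C, buffer-subtracted; melting from spectra 20−90 °C in 5 °C steps.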

CWR22R = experiment: Synergistic cytotoxicity against human 22Rv1 cells expressing full length androgen receptor H875Y point mutant assessed as combination index for reduction in cell viability measured at ED50 Enzalutamide at 0.001 to 0.1 uM after 72 hrs by MTS assay based Chou and Talay's plot analysis; format: functional
Summary of the method: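 Cells in RPMI-1640 with 10% fetal calf serum were exposed to ligand (0.001−0.1 μM) plus enzalutamide (0.5−50 μM) at a fixed ratio, five concentrations, for 72 h at 37 °C, 5% CO2. Viability read by MTS absorbance at 490 nm after 4 h. Combination index computed at ED50 and ED75 by the Chou–Talalay method.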

Quadruplex DNA [13] = experiment: Binding affinity to 5'-Biotinylated-AR1 G-quadruplex oligonucleotide (unknown origin) by SPR analysis; format: nucleic-acid assay
Summary of the method: (§3)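 SPR on streptavidin chip; 5′-biotinylated oligo folded by heating 95 °C 5 min in 10 mM lithium cacodylate, 150 mM KCl, then immobilized at 30 nM to about 600 RU; empty reference cell. Compound 0.7−400 nM in HEPES-KCl (pH 7.4, 0.15 M KCl, 3 mM EDTA) at 40 °C, 40 μL/min, 260 s contact, 600 s dissociation; glycine pH 2.0 regeneration; steady-state affinity fit; at least two independent runs.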

Quadruplex DNA [14] = experiment: Stabilization of AR G-quadruplex oligonucleotide in human 22Rv1 cells assessed as reduction in AR-FL protein level at IC50 after 48 hrs by Western immunoblot assay; format: cell-based
PC-3 [15] = experiment: Synergistic cytotoxicity against human PC3 cells assessed as combination index for reduction in cell viability measured at ED50 Enzalutamide at 0.001 to 0.1 uM after 72 hrs by MTS assay based Chou and Talay's plot analysis
[16] = Binding affinity to 5'-Biotinylated-AGTGAGAGTGAGAGAGAGAGTGAGAGTGAGAGTGA ssDNA (unknown origin) by SPR analysis; summary of the method: as §3
[17] = Drug uptake in human PNT1A cells at 160 nM after 24 hrs by DAPI staining-based fluorescence microscopic analysis; format: ADME, cell-based; conditions: 0.16 µM
Quadruplex DNA [18] = experiment: Stabilization of AR G-quadruplex oligonucleotide in human PC3 cells assessed as down-regulation of ITGB3 mRNA expression at IC50 after 48 hrs by RT-PCR analysis; format: cell-based; summary of the method: as §1
Quadruplex DNA [19] = experiment: Stabilization of AR G-quadruplex oligonucleotide in human DU145 cells assessed as down-regulation of ITGB3 mRNA expression at IC50 after 48 hrs by RT-PCR analysis; format: cell-based; summary of the method: as §2
Quadruplex DNA [20] = experiment: Stabilization of AR G-quadruplex oligonucleotide in human LNCAP cells assessed as down-regulation of KLK3 mRNA expression at IC50 after 72 hrs by RT-PCR analysis; format: cell-based
Summary of the method: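 Cells grown in RPMI-1640 with 10% fetal calf serum, 37 °C, 5% CO2, treated at an equitoxic concentration. Transcripts quantified by TaqMan real-time RT-PCR, normalized to RNaseP, expressed as relative quantity versus untreated cells (calibrator) by the 2−ΔΔCt method.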

Drug uptake [6]: Active
ΔTm [12]: 4.7 °C
Kd (Quadruplex DNA [13]): 17.9 nM
Kd [16]: 196 nM
Drug uptake [17]: Active
SMILES: CN(C)CCCn1c(=O)c2ccc3c(=O)n(CCCN(C)C)c(=O)c4c5[nH]c6ccccc6[nH]c5c(c1=O)c2c34.Cl.Cl
Activity (Quadruplex DNA [1]): Active
Activity (Quadruplex DNA [2]): Active
Activity (PC-3 [3]): inactive
Activity (Quadruplex DNA [4]): Active
Activity (Quadruplex DNA [5]): Active
Activity (Quadruplex DNA [7]): Active
IC50 (PNT1A): 280 nM
Activity (Quadruplex DNA [8]): Active
Activity (Quadruplex DNA [9]): Active
Activity (Quadruplex DNA [10]): Active
ED75 (PC-3 [11]): 21.1 µM
CI (CWR22R): <1
Activity (Quadruplex DNA [14]): Active
CI (PC-3 [15]): >1
Activity (Quadruplex DNA [18]): Active
Activity (Quadruplex DNA [19]): Active
Activity (Quadruplex DNA [20]): inactive
